The record followed here is ChEMBL document CHEMBL3112522, “Bicyclic brominated furanones: a new class of quorum sensing modulators that inhibit bacterial biofilm formation” (Bioorg Med Chem, 2014).

The source made the active and inactive calls. The calls are words filed in the database; no cut-off is given here.

For orientation: inhibition means the relative decrease from the control value, in per cent.

For data set [1], the target named is T1, Transcriptional activator protein LasR (Pseudomonas aeruginosa (strain ATCC 15692 / PAO1 / 1C / PRS 101 / LMG12228)) (UniProt P25084).
T1 sequence (whole entry): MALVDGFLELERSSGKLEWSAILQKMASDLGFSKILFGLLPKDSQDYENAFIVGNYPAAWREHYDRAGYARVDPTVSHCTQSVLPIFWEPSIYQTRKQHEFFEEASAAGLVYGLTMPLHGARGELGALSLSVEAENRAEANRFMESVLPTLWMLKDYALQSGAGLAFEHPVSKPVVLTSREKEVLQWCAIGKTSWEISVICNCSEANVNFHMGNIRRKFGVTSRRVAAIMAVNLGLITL
The data set is described as follows: Antagonist activity at LasR in Pseudomonas aeruginosa PAO1 expressing LasI assessed as inhibition of GFP production at 50 to 300 uM after 24 hrs by fluorescence assay relative to control.

Data set [2] deals with Escherichia coli. The data set is described as follows: Antibacterial activity against Escherichia coli RP437 expressing red fluorescence protein assessed as inhibition of biofilm formation at 200 uM after 24 hrs by confocal laser scanning microscopic analysis. The class given is functional, organism-based. In outline:
(§1)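 E. coli RP437 (pRSH103, red fluorescent; grown in LB with 10 µg/mL tetracycline) formed biofilms on 316 stainless-steel coupons with 200 µM compound or 0.4% DMSO control, static, 37 °C, 24 h. Coupons rinsed three times in 0.9% NaCl, then imaged by CLSM. COMSTAT gave biomass, mean thickness and surface area from z-stacks at four locations, normalized to the BF-free control. Four replicates.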

In data set [3] the test system is Escherichia coli. The data set is described as follows: Toxicity in Escherichia coli RP437 assessed as planktonic growth inhibition at 200 uM up to 8 hrs. The class given is organism-based. Conditions: in vivo. In outline:
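E. coli RP437 in LB at 37 °C, started at OD600 0.05 in 96-well plates with 200 µM compound (DMSO stock), shaken at 250 rpm. OD600 read at 0, 2, 4, 6, 8, 10, 12 and 24 h, normalized to the BF-free control. Six replicates.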

Data set [4] deals with T1, Transcriptional activator protein LasR (Pseudomonas aeruginosa (strain ATCC 15692 / PAO1 / 1C / PRS 101 / LMG12228)). The experiment in a line: Antagonist activity at LasR in Pseudomonas aeruginosa PAO-JP2 expressing LasI assessed as inhibition of GFP production at 50 to 300 uM after 24 hrs by fluorescence assay in presence of 3-oxo-C12-HSL. Summed up:
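PAO-JP2 (plasI-LVAgfp) grown in M9 with 300 µg/mL carbenicillin to OD600 0.1, given 1 µM 3-oxo-C12-HSL ± compound at varied concentrations, incubated 24 h at 37 °C with shaking at 250 rpm. GFP read at ex 500/em 540 nm, M9 background subtracted, divided by OD600 and normalized to the BF-free control. Four replicates.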

The target in data set [5] is T2, HTH-type quorum-sensing regulator RhlR (Pseudomonas aeruginosa (strain ATCC 15692 / PAO1 / 1C / PRS 101 / LMG12228)) (UniProt P54292).
T2 sequence (whole entry): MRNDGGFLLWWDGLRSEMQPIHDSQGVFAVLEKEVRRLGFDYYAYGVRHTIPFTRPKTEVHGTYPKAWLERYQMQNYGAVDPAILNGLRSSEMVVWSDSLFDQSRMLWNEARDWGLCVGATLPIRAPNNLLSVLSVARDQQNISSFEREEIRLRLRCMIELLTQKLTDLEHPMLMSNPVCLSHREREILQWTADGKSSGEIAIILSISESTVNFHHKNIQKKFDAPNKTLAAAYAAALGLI
The experiment in a line: Agonist activity at RhlR in Pseudomonas aeruginosa PAO1 expressing RhlI assessed as effect on GFP production at 50 to 300 uM after 24 hrs by fluorescence assay relative to control. In outline:
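PAO1 (prhlI-LVAgfp) grown in M9 with 300 µg/mL carbenicillin to OD600 0.1, exposed to compound at 50, 150 or 300 µM for 24 h at 37 °C with shaking at 250 rpm. Fluorescence read at ex 500/em 540 nm, M9 background subtracted, divided by OD600 and normalized to the BF-free control. Four replicates.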

Another data set relates to SK-N-SH. The experiment in a line: Cytotoxicity against human SK-N-SH cells assessed as cell survival at 100 uM incubated for 1 hr followed by compound washout measured up to 48 hrs by CCK-8 assay. The class given is cell-based. In outline:
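SK-N-SH cells seeded at 5×10^4 cells/mL (100 µL) in EMEM with 10% FBS and allowed to adhere 24 h. Exposed 1 h to 100 µM compound or DMSO control, washed twice, then allowed to recover 0, 24 or 48 h. Live cells measured by CCK-8 at A450. Survival = (sample − medium)/(control − medium) × 100.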

A short description of data set [6]: Cytotoxicity against human SK-N-SH cells assessed as cell survival at 400 uM incubated for 1 hr followed by compound washout measured after 48 hrs by CCK-8 assay relative to control. The class given is cell-based. Conditions: read-out: Survival. Summed up:
(§2)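 SK-N-SH cells were grown in EMEM with 10% FBS, penicillin/streptomycin and 2.0 mM L-glutamine at 37 °C, 5% CO2. Wells were seeded at 5×10^4 cells/mL and left 24 h to adhere. Cells were exposed for 1 h in fresh medium, with DMSO-matched controls, then washed twice. After 0, 24 or 48 h recovery, CCK-8 A450 was read. Survival = (sample−medium)/(control−medium)×100.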
(In general: Formazan colour is commonly taken as a measure of viable cells.)

The nature of data set [7]: Cytotoxicity against human SK-N-SH cells assessed as cell survival at 400 uM incubated for 1 hr followed by compound washout measured after 24 hrs by CCK-8 assay relative to control. The class given is cell-based. Conditions: read-out: Survival. In outline:
as §2

For data set [8], the system named is Escherichia coli. The data set is described as follows: Antibacterial activity against Escherichia coli RP437 expressing red fluorescence protein assessed as inhibition of biofilm formation measured as reduction in surface area at 200 uM after 24 hrs by confocal laser scanning microscopic analysis. The class given is functional, organism-based. In outline:
as §1

The test system of data set [9] is Escherichia coli. The experiment in a line: Antibacterial activity against Escherichia coli RP437 expressing red fluorescence protein assessed as inhibition of biofilm formation measured as reduction in biomass at 200 uM after 24 hrs by confocal laser scanning microscopic analysis. The class given is functional, organism-based. In outline: as §1
Data set [10] can be described thus: Cytotoxicity against human SK-N-SH cells assessed as cell survival at 400 uM incubated for 1 hr followed by compound washout measured immediately by CCK-8 assay relative to control. In kind it is cell-based. Conditions: read-out: Survival. In outline:
as §2

In data set [11] the test system is Escherichia coli. The experiment in a line: Antibacterial activity against Escherichia coli RP437 expressing red fluorescence protein assessed as inhibition of biofilm formation measured as reduction in mean thickness of biofilm at 200 uM after 24 hrs by confocal laser scanning microscopic analysis. The class given is functional, organism-based. In outline:
as §1

The test system of data set [12] is Pseudomonas aeruginosa. The data set is described as follows: Antibacterial activity against Pseudomonas aeruginosa PAO1 expressing green fluorescence protein assessed as inhibition of biofilm formation at 400 uM after 24 hrs by confocal laser scanning microscopic analysis. The class given is functional, organism-based. Summed up:
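PA01-GFP (pSMC2; grown in LB with 300 µg/mL carbenicillin) formed biofilms on stainless-steel coupons with 400 µM compound, static, 37 °C, 24 h. Coupons rinsed three times in 0.9% saline, then imaged by CLSM.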

Data set [13] has as its system Pseudomonas aeruginosa. The experiment in a line: Toxicity in Pseudomonas aeruginosa PAO1 assessed as planktonic growth inhibition at 400 uM after 24 hrs. The class given is organism-based. Conditions: in vivo.

`CC1=C(Br)/C(=C\Br)OC1=O`: the inhibition in data set [1] was found to be 46%. Moreover, the inhibition result (in the data set with Escherichia coli [2]; in [4]; in the data set with Escherichia coli [8]; in the data set with Escherichia coli [9]; in the data set on Escherichia coli [11]) was “Active” throughout. The Activity entry with Escherichia coli [3] and in the data set on SK-N-SH was “Toxic” in each case. For the same compound, in data set [5], the result was inactive. Moreover, the viability at 1 h, 400 µM in data set [6] is < 2%; in data set [7], < 2%; in [10] it was 29%.

Regarding `O=C1C=C(Br)/C(=C/Br)O1`, the inhibition result in the data set with Pseudomonas aeruginosa [12] was “Active”. Besides, the Activity entry with Pseudomonas aeruginosa [13] was “Toxic”.
